Laboratory results published in ChEMBL document CHEMBL4480452, “Molecular recognition of a branched peptide with HIV-1 Rev Response Element (RRE) RNA” (Bioorg Med Chem, 2019).
The source made the active and inactive calls. The rule behind the calls is not given here.

Tests used:
[1] = target: Rev responsive element (RRE) RNA; assay: Binding affinity to HIV-1 rev response element SL-IIB RNA by 2-Aminopurine-based fluorescence spectrophotometric analysis; format: nucleic-acid assay, Human immunodeficiency virus 1
[2] = target: Rev responsive element (RRE) RNA; assay: Binding affinity to HIV-1 rev response element SL-IIB RNA in presence of 10 times TAR RNA by 2-Aminopurine-based fluorescence spectrophotometric analysis; format: nucleic-acid assay, Human immunodeficiency virus 1
Summary of the method: (§1)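 Same 2-AP titration, run with 10-fold excess of unlabeled competitor nucleic acid. Conditions: 0.1 μM refolded 2-AP RRE SL-IIB RNA, peptide 0–20 μM, pH 7.0 phosphate/KCl/MgCl2 buffer, ex 310 / em 372 nm. Kd from Hill fit, at least duplicate, SD.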

[3] = system: Rev responsive element (RRE) RNA; assay: Binding affinity to SL1 and SL2 regions of 234 nucleotide long HIV-1 NL4-3 rev response element RNA by SHAPE-MaP technology assay; format: nucleic-acid assay; conditions: Human immunodeficiency virus 1
Summary of the method: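 234-nt RRE RNA (5 pmol), renatured then folded at 37 °C for 15 min (70 mM Tris pH 8.0, 180 mM KCl, 8 mM MgCl2, 5% glycerol). Peptide added at 1:1 or 1:10 RNA:peptide for 15 min at 37 °C, then 1M7 for 5 min at 37 °C, with DMSO and denaturing controls. Read by MaP reverse transcription, PCR and sequencing; reactivity compared by nucleotide position.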

[4] = target: Rev responsive element (RRE) RNA; assay: Binding affinity to HIV-1 rev response element SL-IIB RNA in presence of 10 times no bulge RRE RNA by 2-Aminopurine-based fluorescence spectrophotometric analysis; format: nucleic-acid assay, Human immunodeficiency virus 1; summary of the method: as §1
[5] = target: Rev responsive element (RRE) RNA; assay: Binding affinity to HIV-1 rev response element SL-IIB RNA in presence of 10 times RRE DNA by 2-Aminopurine-based fluorescence spectrophotometric analysis; format: nucleic-acid assay, Human immunodeficiency virus 1; summary of the method: as §1
[6] = system: Rev responsive element (RRE) RNA; assay: Binding affinity to internal loop and upper stem/ apical loop regions of 5-32P-labeled HIV-1 NL4-3 rev response element SL-IIB RNA by RNases A and V1 based RNase protection assay; format: nucleic-acid assay; conditions: Human immunodeficiency virus 1
Summary of the method: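 5′-32P-labeled RRE SL-IIB (10 nM) with 200 nM unlabeled RNA, refolded at 95 °C for 3 min and snap-cooled. Incubated with peptide (0–20 μM) on ice for 4 h in 10 mM Tris pH 7, 100 mM KCl, 10 mM MgCl2. Digested on ice with RNase V1 (0.002 U, 10 min) or RNase A (20 ng, 1 h). Cleavage read on 12% denaturing PAGE by autoradiography.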

[7] = system: Rev responsive element (RRE) RNA; assay: Binding affinity to HIV-1 NL4-3 5-32P-labeled rev response element SL-IIB RNA by RNases A and V1 based RNase protection assay; conditions: Human immunodeficiency virus 1

Compound: N=C(N)N[C@@H]1C[C@@H](C(=O)N2C[C@H](N)C[C@@H]2C(=O)N[C@@H](Cc2ccc(O)cc2)C(N)=O)N(C(=O)[C@H]2C[C@@H](N)CN2C(=O)[C@H](CCCCNC(=O)[C@H]2C[C@@H](N)CN2C(=O)[C@@H]2C[C@@H](NC(=N)N)CN2C(=O)[C@H]2C[C@@H](N)CN2)NC(=O)[C@H]2C[C@@H](N)CN2C(=O)[C@@H]2C[C@@H](NC(=N)N)CN2C(=O)[C@H]2C[C@@H](N)CN2)C1
- Kd [1]: 720 nM

Compound: N=C(N)N[C@H]1CN[C@H](C(=O)N[C@H]2CN[C@@H](C(=O)N[C@@H](Cc3cccc4ccccc34)C(=O)NCCCC[C@H](NC(=O)[C@H](Cc3cccc4ccccc34)NC(=O)[C@H]3C[C@@H](NC(=O)[C@@H]4C[C@@H](NC(=N)N)CN4)CN3)C(=O)NCCN(CC(=O)NCCN(CC(=O)N[C@@H](Cc3cccc4ccccc34)C(=O)N[C@@H](Cc3ccc(O)cc3)C(N)=O)C(=O)Cn3cnc4c(=O)[nH]c(N)nc43)C(=O)Cn3cnc4c(=O)[nH]c(N)nc43)C2)C1
- Kd [1]: 660 nM

Compound: N=C(N)N[C@@H]1C[C@@H](C(=O)N[C@H]2CN[C@@H](C(=O)N[C@@H](Cc3ccc(O)cc3)C(N)=O)C2)N(C(=O)CN(CCNC(=O)[C@H](CCCCNC(=O)[C@@H]2C[C@@H](NC(=N)N)CN2C(=O)[C@H]2C[C@@H](N)CN2C(=O)[C@@H](N)CCCCNC(=O)c2cnccn2)NC(=O)[C@@H]2C[C@@H](NC(=N)N)CN2C(=O)[C@H]2C[C@@H](N)CN2C(=O)[C@@H](N)CCCCNC(=O)c2cnccn2)C(=O)Cn2cnc3c(=O)[nH]c(N)nc32)C1
- Kd [1]: 1110 nM

Compound: N=C(N)N[C@@H]1C[C@@H](C(=O)N2C[C@H](NC(=N)N)C[C@H]2C(=O)N[C@@H](CCCCNC(=O)c2cnccn2)C(=O)N[C@@H](Cc2ccc(O)cc2)C(N)=O)N(C(=O)[C@H](CCCCNC(=O)[C@H](CCCCNC(=O)c2cnccn2)NC(=O)[C@H]2C[C@@H](NC(=O)[C@@H]3C[C@@H](NC(=N)N)CN3)CN2)NC(=O)[C@H](CCCCNC(=O)c2cnccn2)NC(=O)[C@H]2C[C@@H](NC(=O)[C@@H]3C[C@@H](NC(=N)N)CN3)CN2)C1
- Kd [1]: 1300 nM

Compound: N=C(N)N[C@@H]1C[C@@H](C(=O)NCCCC[C@H](NC(=O)[C@@H]2C[C@@H](NC(=N)N)CN2C(=O)[C@H]2C[C@@H](N)CN2C(=O)[C@@H]2C[C@@H](NC(=N)N)CN2)C(=O)N[C@@H](CCCCNC(=O)c2cnccn2)C(=O)N[C@@H](CCCCNC(=O)c2cnccn2)C(=O)NCCN(CC(=O)N[C@@H](Cc2ccc(O)cc2)C(N)=O)C(=O)Cn2cnc3c(=O)[nH]c(N)nc32)N(C(=O)[C@H]2C[C@@H](N)CN2C(=O)[C@@H]2C[C@@H](NC(=N)N)CN2)C1
- Kd [1]: 1120 nM

Compound: N=C(N)N[C@@H]1C[C@@H](C(=O)NCCN(CC(=O)N[C@@H](CCCCNC(=O)c2ccc(B(O)O)cc2)C(=O)N[C@@H](Cc2ccc(O)cc2)C(N)=O)C(=O)Cn2cnc3c(=O)[nH]c(N)nc32)N(C(=O)[C@H](CCCCNC(=O)[C@@H]2C[C@@H](NC(=N)N)CN2C(=O)[C@H]2C[C@@H](NC(=O)[C@@H]3C[C@@H](NC(=N)N)CN3)CN2)NC(=O)[C@@H]2C[C@@H](NC(=N)N)CN2C(=O)[C@H]2C[C@@H](NC(=O)[C@@H]3C[C@@H](NC(=N)N)CN3)CN2)C1
- Kd [1]: 630 nM

Compound: N=C(N)N[C@@H]1C[C@@H](C(=O)NCCN(CC(=O)N[C@@H](CCCCNC(=O)c2ccc(B(O)O)cc2)C(=O)N[C@@H](Cc2ccc(O)cc2)C(N)=O)C(=O)Cn2cnc3c(=O)[nH]c(N)nc32)N(C(=O)[C@H](CCCCNC(=O)[C@@H]2C[C@@H](NC(=N)N)CN2C(=O)[C@@H]2C[C@@H](NC(=N)N)CN2C(=O)[C@H]2C[C@@H](N)CN2)NC(=O)[C@@H]2C[C@@H](NC(=N)N)CN2C(=O)[C@@H]2C[C@@H](NC(=N)N)CN2C(=O)[C@H]2C[C@@H](N)CN2)C1
- Kd [2]: 3520 nM
- Activity [3]: Active
- Kd [4]: 1140 nM
- Kd [5]: 1480 nM
- Kd [1]: 400 to 410 nM
- Activity [6]: Active
- Activity [7]: Active

Compound: N=C(N)N[C@H]1CN[C@H](C(=O)N2C[C@H](N)C[C@@H]2C(=O)NCCN(CC(=O)NCCCC[C@H](NC(=O)CN(CCNC(=O)[C@H]2C[C@@H](N)CN2C(=O)[C@@H]2C[C@@H](NC(=N)N)CN2)C(=O)Cn2cnc3c(=O)[nH]c(N)nc32)C(=O)NCCN(CC(=O)N[C@@H](CCCCNC(=O)c2cnccn2)C(=O)N[C@@H](CCCCNC(=O)c2ccc(B(O)O)cc2)C(=O)N[C@@H](Cc2ccc(O)cc2)C(N)=O)C(=O)Cn2cnc3c(=O)[nH]c(N)nc32)C(=O)Cn2cnc3c(=O)[nH]c(N)nc32)C1
- Kd [1]: 1180 nM
